The values that follow come from ChEMBL document CHEMBL1122809, “Improved synthesis and antitumor activity of 2-bromo-2'-deoxyadenosine” (1984).

Assay [1] concerns L1210. Kind of assay: Antitumor activity expressed as life span was determined against inoculated L1210 leukemia cells (1*10e5) in mice by 22.5 mg/kg dosage of compound (qd (x 3), for days 1, 4, 7,10,13,16). Type of assay: functional, Mus musculus. The method, boiled down: (§1)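 Female mice (~18 g, housed six per cage) received L1210 cells intraperitoneally on day 0. Drug was made fresh and injected at 0.01 mL/g; the stated dose is per injection. Controls received the same volume of 0.154 M NaCl. Survival was followed, with deaths assigned to tumour by necropsy or to drug toxicity by set criteria. Life span is given as mean ± SD.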

The subject of assay [2] is L1210. Nature of the assay: Antitumor activity expressed percentage increase in life span was determined against inoculated L1210 leukemia cells (1*10e6) in mice by 22.5 mg/kg dosage of compound (qd (x 3), for days 1, 4, 7,10,13,16). Format: functional. As to conditions: Mus musculus. The method, boiled down: (§2)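 L1210 cells were given intraperitoneally to female mice (~18 g). Freshly prepared drug was injected at 0.01 mL/g, dose per injection, and saline-injected controls were run. The end point was duration of survival. ILS was calculated as percent increase in mean life span over controls. Mice surviving 60 days or more counted as long-term survivors, scored as 60 days.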

The test system of assay [3] is L1210. Kind of assay: Antitumor activity expressed percentage increase in life span was determined against inoculated L1210 leukemia cells (1*10e5) in mice by 22.5 mg/kg dosage of compound (qd (x 3), for days 1,5,9). Type of assay: functional. To be noted: Mus musculus. The method, boiled down:
as §2

Assay [4] concerns L1210. Nature of the assay: Antitumor activity expressed percentage increase in life span was determined against inoculated L1210 leukemia cells (1*10e5) in mice by 11.3 mg/kg dosage of compound (qd (x 3), for days 1, 4, 7). Format: functional. As to conditions: Mus musculus. The method in brief: as §2
The subject of assay [5] is L1210. Kind of assay: Antitumor activity expressed percentage increase in life span was determined against inoculated L1210 leukemia cells (1*10e5) in mice by 5.6 mg/kg dosage of compound (qd (x 3), for days 1, 4, 7,10,13,16). Format: functional. To be noted: Mus musculus. The method, boiled down:
as §2

Assay [6] concerns B16 melanoma (mouse). Nature of the assay: Antitumor activity was evaluated by measuring mean life span in tumor (B16 melanoma) inoculated mice at 22.5 mg/kg (qd3hx8),days 1,4,7,10,13,16.
Assay [7] relates to L1210. Nature of the assay: Antitumor activity expressed as life span was determined against inoculated L1210 leukemia cells (1*10e6) in mice by 5.6 mg/kg dosage of compound (qd (x 3), for days 1, 4, 7). Type of assay: functional, Mus musculus. The method in brief: as §1
Assay [8] has as its system L1210. Kind of assay: Antitumor activity expressed percentage increase in life span was determined against inoculated L1210 leukemia cells (1*10e6) in mice by 5.6 mg/kg dosage of compound (qd (x 3), for days 1, 4, 7,10,13,16). Format: functional. As to conditions: Mus musculus.
Assay [9] has as its system L1210. Kind of assay: Antitumor activity expressed as life span was determined against inoculated L1210 leukemia cells (1*10e6) in mice by 5.6 mg/kg dosage of compound (qd (x 3), for days 1, 4, 7,10,13,16). Format: functional, Mus musculus. The method, boiled down:
as §1

For assay [10], the system named is M5076. Nature of the assay: Antitumor activity was evaluated by measuring mean life span in tumor (M5076) inoculated mice at 11.3 mg/kg (qd3hx8),days 1-34. Format: functional, Mus musculus. The method in brief: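 Female mice of about 18 g received subcutaneous M5076 implants matching those used for serial passage. Drug was freshly prepared and injected at 0.01 mL/g every 3 h (×8) on every 3rd day from day 1 to day 34, with the dose stated per injection. Controls received 0.154 M NaCl. Groups held 18 mice (11 in one group). Mean life span was reported as mean ± SD, and tumor volume was also assessed.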

The test system of assay [11] is L1210. Kind of assay: Antitumor activity expressed as life span was determined against inoculated L1210 leukemia cells (1*10e5) in mice by 5.6 mg/kg dosage of compound (qd (x 3), for days 1,5,9). Type of assay: functional, Mus musculus. The method, boiled down:
as §1

Assay [12] concerns L1210. Nature of the assay: Antitumor activity expressed as life span was determined against inoculated L1210 leukemia cells (1*10e5) in mice by 22.5 mg/kg dosage of compound (qd (x 3), for days 1,5,9). Format: functional, Mus musculus. The method, boiled down: as §1
Assay [13] relates to L1210. Nature of the assay: Antitumor activity expressed as life span was determined against inoculated L1210 leukemia cells (1*10e5) in mice by 17.3 mg/kg dosage of compound (qd (x 3), for days 1,5,9). Format: functional, Mus musculus. The method, boiled down:
as §1

The subject of assay [14] is L1210. Nature of the assay: Antitumor activity expressed percentage increase in life span was determined against inoculated L1210 leukemia cells (1*10e6) in mice by 5.6 mg/kg dosage of compound (qd (x 3), for days 1, 4, 7). Format: functional. As to conditions: Mus musculus. The method, boiled down:
as §2

Assay [15] has as its system L1210. Kind of assay: Antitumor activity expressed percentage increase in life span was determined against inoculated L1210 leukemia cells (1*10e6) in mice by 11.3 mg/kg dosage of compound (qd (x 3), for days 1, 4, 7,10,13,16). Format: functional. As to conditions: Mus musculus. The method in brief:
as §2

Assay [16] relates to L1210. Kind of assay: Antitumor activity expressed percentage increase in life span was determined against inoculated L1210 leukemia cells (1*10e5) in mice by 22.5 mg/kg dosage of compound (qd (x 3), for days 1, 4, 7). Type of assay: functional. To be noted: Mus musculus. The method in brief: as §2
The test system of assay [17] is L1210. Nature of the assay: Antitumor activity expressed percentage increase in life span was determined against inoculated L1210 leukemia cells (1*10e6) in mice by 11.3 mg/kg dosage of compound (qd (x 3), for days 1, 4, 7). Format: functional. As to conditions: Mus musculus. The method, boiled down: as §2
Assay [18] has as its system M5076. Nature of the assay: Antitumor activity was evaluated by measuring mean life span in tumor (M5076) inoculated mice at 22.5 mg/kg (qd3hx8),days 1,4,7,15,18,21. Type of assay: functional, Mus musculus. The method in brief:
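Female mice of about 18 g received subcutaneous M5076 implants like those used for serial passage. Drug was prepared just before use and injected at 0.01 mL/g every 3 h (×8) on days 1, 4, 7, 15, 18 and 21, with the dose stated per injection. Controls received 0.154 M NaCl, and groups held 18 mice. Survival and tumor volume were recorded, and %ILS was derived from mean life span.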

Assay [19] concerns B16 melanoma (mouse). Kind of assay: Antitumor activity expressed percentage increase in life span was determined against inoculated B16 melanoma in mice by 22.5 mg/kg dosage of compound (qd3hx8), for days 1,4,7,10.
Assay [20] has as its system L1210. Kind of assay: Antitumor activity expressed as life span was determined against inoculated L1210 leukemia cells (1*10e6) in mice by 30 mg/kg dosage of compound (qd (x 3), for days 1- 7). Type of assay: functional, Mus musculus. The method in brief: as §1
Assay [21] has as its system L1210. Nature of the assay: Antitumor activity expressed as life span was determined against inoculated L1210 leukemia cells (1*10e6) in mice by 90 mg/kg dosage of compound (qd (x 3), for days 1, 4, 7). Format: functional, Mus musculus. The method, boiled down: as §1
The subject of assay [22] is L1210. Nature of the assay: Antitumor activity expressed percentage increase in life span was determined against inoculated L1210 leukemia cells (1*10e6) in mice by 70 mg/kg dosage of compound (qd (x 3), for days 1, 4, 7). Format: functional. As to conditions: Mus musculus. The method, boiled down: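 Female mice of about 18 g (BDF1, DBA/2 or C57Bl/6 stocks used) were inoculated intraperitoneally with 1 × 10^6 L1210 cells. Freshly prepared drug was given once daily from about 24 h after inoculation at 0.01 mL/g, with the dose stated per injection. Controls received 0.154 M NaCl, and groups held 6 mice. %ILS was taken from mean survival, with mice alive at 60 days or more counted as 60 days.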

Assay [23] relates to L1210. Kind of assay: Antitumor activity expressed as life span was determined against inoculated L1210 leukemia cells (1*10e6) in mice by 70 mg/kg dosage of compound (qd (x 3), for days 1, 4, 7). Format: functional, Mus musculus. The method in brief:
as §1

SMILES strings stand for the structures.

One may read the ILS as how much longer treated animals lived than controls. High values mean much gain in survival, low ones little gain in survival. As for `Nc1nc(Br)nc2c1ncn2[C@H]1C[C@H](O)[C@@H](CO)O1`, the Life span with L1210 [1] is 20.67 days; in the assay on B16 melanoma (mouse) [6] it was 19.22 days; with L1210 [7] it was 11.08 days; with L1210 [9], 10.5 days; in the assay with M5076 [10] it was 39.72 days; in the assay on L1210 [11], 12.36 days. Moreover, the Life span was found to be 21.42 days in the assay with L1210 [12]; 14 days in the assay with L1210 [13]; 43.33 days with M5076 [18]; 7.67 days with L1210 [20]; 7 days in the assay with L1210 [21]; 6.5 days with L1210 [23]. Further, the ILS at 22.5 mg/kg was 127% in the assay with L1210 [2], 176% in the assay with L1210 [3], 224% in the assay on L1210 [16] and 50% with B16 melanoma (mouse) [19]. The ILS at 11.3 mg/kg came out at 95% in the assay with L1210 [4], 86% in the assay with L1210 [15] and 104% with L1210 [17]. Further, the values for the ILS at 5.6 mg/kg in the assay with L1210 [5], in the assay on L1210 [8] and in the assay on L1210 [14] were 45%, 48% and 75%, respectively. This compound registered an ILS at 70 mg/kg in the assay with L1210 [22] of 3%.
